Assay [1] deals with HepG2. Put plainly: Cytotoxicity against human HepG2 cells in presence of galactose. It is filed as cell-based. In a few lines:
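HepG2 cells tested in DMEM/10% FBS containing galactose.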

The test system of assay [2] is HepG2. Put plainly: Cytotoxicity against human HepG2 cells in presence of glucose. The class given is cell-based. In a few lines:
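HepG2 cells tested in DMEM/10% FBS supplemented with glucose.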

Assay [3] addresses T1, Decaprenylphosphoryl-beta-D-ribose oxidase (Mycobacterium tuberculosis (strain ATCC 25618 / H37Rv)) (UniProt P9WJF1).
T1 sequence (whole entry): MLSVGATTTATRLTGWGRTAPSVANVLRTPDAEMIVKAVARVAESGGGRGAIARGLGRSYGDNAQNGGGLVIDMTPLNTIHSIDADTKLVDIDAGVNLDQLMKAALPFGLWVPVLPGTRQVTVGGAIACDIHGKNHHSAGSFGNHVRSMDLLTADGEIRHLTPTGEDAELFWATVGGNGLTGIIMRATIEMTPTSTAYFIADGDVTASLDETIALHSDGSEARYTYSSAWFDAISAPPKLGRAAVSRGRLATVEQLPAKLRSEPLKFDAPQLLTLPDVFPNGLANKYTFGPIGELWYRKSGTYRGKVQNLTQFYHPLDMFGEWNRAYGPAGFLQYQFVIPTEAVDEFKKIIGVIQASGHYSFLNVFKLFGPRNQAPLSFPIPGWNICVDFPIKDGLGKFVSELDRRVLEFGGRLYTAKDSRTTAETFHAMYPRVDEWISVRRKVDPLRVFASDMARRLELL
Put plainly: Inhibition of DprE1 in Mycobacterium tuberculosis H37Rv assessed as bacterial growth inhibition after 4 weeks.

The test system of assay [4] is Mycobacterium tuberculosis. Nature of the assay: Bactericidal activity against Mycobacterium tuberculosis H37Rv under aerobic condition after 7 days. The class given is functional, organism-based. Summed up:
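Log-phase H37Rv (OD650 0.2) diluted 1000-fold in 7H9/ADC and exposed to 1×, 5×, 10×, 20× and 50× MIC in duplicate. Sampled at days 1, 2, 4 and 7; CFU counted on 7H11/OADC plates.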

Assay [5] relates to Mycobacterium tuberculosis. Nature of the assay: Antitubercular activity against Mycobacterium tuberculosis H37Rv after 7 to 14 days in presence of GAST medium by two fold serial dilution method. The class given is functional. In a few lines: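 MIC in GAST (glycerol/alanine/salts/Tween 80 defined medium), strain H37Rv; screening hits tested as duplicate 12-point MIC determinations with MgCl2 at 0.06, 6 or 60 mM.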

Assay [6] concerns Mycobacterium tuberculosis. Nature of the assay: Antitubercular activity against Mycobacterium tuberculosis H37Rv assessed as induction of DNA damage by precA-LUX/pradA-LUX reporter-gene assay. The class given is functional, organism-based. In a few lines: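 DNA-damage read-out: induction of the recA and radA promoters measured as luminescence in H37Rv precA-LUX and pradA-LUX reporter strains.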

In assay [7] the test system is Mycobacterium tuberculosis. Nature of the assay: Bactericidal activity against Mycobacterium tuberculosis H37Rv under anaerobic condition at 1 to 50 fold MIC after 7 days. It is filed as functional, organism-based. Summed up:
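Anaerobic H37Rv from the self-generated oxygen-depletion (Wayne) model exposed to 1×, 5×, 10×, 20× and 50× MIC in an anaerobic chamber for 7 days. CFU counted on 7H11/OADC plates.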

In brackets after ≈: the same amount, converted by molar mass. Activity calls are given as the source filed them. No cut-off for these calls is given here. A value given as a limit tells only on which side of the number the result lay.

As to `Cn1c(Cc2ccccc2C(F)(F)F)nc(C(=O)Nc2ccccc2)c(O)c1=O`, the IC50 in assay [1] and in assay [2] was above 100 µM throughout.
`Cn1c(Cc2ccccc2C(F)(F)F)nc(C(=O)CCc2ccccc2)c(O)c1=O`: the IC50 in assay [1] and in assay [2] was above 100 µM in each case.
Regarding `Cn1c(Cc2ccccc2C(F)(F)F)nc(C(=O)NCc2ccccn2)c(O)c1=O`, the IC50 in assay [1] and in assay [2] was above 100 µM each time.
With `Cn1c(Cc2ccccc2C(F)(F)F)nc(C(=O)NCc2ccc(F)cc2)c(O)c1=O`, the IC50 in assay [1] and in assay [2] was above 100 µM in each case.
For the compound `COc1c(C(=O)NCc2ccccc2)nc(Cc2ccccc2C(F)(F)F)n(C)c1=O`, the IC50 in assay [1] and in assay [2] was above 100 µM in each case.
As for `Cn1c(Cc2ccccc2C(F)(F)F)nc(C(=O)NCc2ccc3c(c2)OCO3)c(O)c1=O`, the IC50 in assay [1] and in assay [2] was above 100 µM each time.
Take `O=C(NCc1ccccc1)c1nc(Cc2ccccc2C(F)(F)F)[nH]c(=O)c1O`: the IC50 in assay [1] and in assay [2] was above 100 µM each time.
In the case of `Cn1c(Cc2ccccc2C(F)(F)F)nc(C(=O)NCc2cccnc2)c(O)c1=O`, the IC50 in assay [1] and in assay [2] was above 100 µM in each case.
Regarding `CN(Cc1ccccc1)C(=O)c1nc(Cc2ccccc2C(F)(F)F)n(C)c(=O)c1O`, the half-inhibitory concentration (IC50) in assay [1] and in assay [2] was above 100 µM each time.
As for `CCn1c(Cc2ccccc2C(F)(F)F)nc(C(=O)NCc2ccccc2)c(O)c1=O`, the IC50 in assay [1] and in assay [2] was above 100 µM each time.
Regarding `Cn1c(Cc2ccccc2)nc(C(=O)NCc2ccccc2)c(O)c1=O`, the 50% inhibitory concentration (IC50) in assay [1] and in assay [2] was above 100 µM each time.
With `Cn1c(Cc2ccccc2C(F)(F)F)nc(C(=O)NCc2ccccc2F)c(O)c1=O`, the IC50 in assay [1] and in assay [2] was above 100 µM throughout.
In the case of `Cn1c(Cc2ccccc2C(F)(F)F)nc(C(=O)NCc2ccccc2)c(O)c1=O`, the MIC in assay [3] is 3.13 µM (≈ 1.31 µg/mL); in assay [5], 0.4 to 0.59 µM. Moreover, in assay [4], the Activity entry was “Dose-dependent effect”. Besides, the IC50 in assay [1] and in assay [2] was above 100 µM in each case. The outcome in assay [6] and in assay [7] was inactive.
`Cn1c(Cc2ccccc2C(F)(F)F)nc(C(=O)NCC2CCCCC2)c(O)c1=O`: the IC50 in assay [1] and in assay [2] was above 100 µM each time.
Take `CC(c1ccccc1C(F)(F)F)c1nc(C(=O)NCc2ccccc2)c(O)c(=O)n1C` (configuration not stated): the half-inhibitory concentration (IC50) in assay [1] and in assay [2] was above 100 µM throughout.
On to `CC(NC(=O)c1nc(Cc2ccccc2C(F)(F)F)n(C)c(=O)c1O)c1ccccc1` (configuration not stated), for which the IC50 in assay [1] and in assay [2] was above 100 µM throughout.

These data come from ChEMBL document CHEMBL4266019, “Discovery and Structure-Activity-Relationship Study of N-Alkyl-5-hydroxypyrimidinone Carboxamides as Novel Antitubercular Agents Targeting Decaprenylphosphoryl-β-d-ribose 2'-Oxidase” (J Med Chem, 2018).
